The values below come from ChEMBL document CHEMBL1140304, “Design and synthesis of potent inhibitors of plasmepsin I and II: X-ray crystal structure of inhibitor in complex with plasmepsin II” (J Med Chem, 2005).

The target of one experiment is Plasmepsin I (Plasmodium falciparum, UniProt P39898). Nature of the experiment: Inhibitory concentration against the plasmepsin-1 of Plasmodium falciparum. The method in brief:
(§1)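 Fluorogenic assay in 100 mM sodium acetate (pH 4.5), 10% glycerol and 0.01% Tween 20, with 3 µM DABCYL/EDANS peptide substrate. Enzymes: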

A further experiment addresses Plasmepsin II (Plasmodium falciparum, UniProt P46925). Nature of the experiment: Inhibitory concentration against the plasmepsin-2 of Plasmodium falciparum. The method in brief: as §1
The next experiment deals with Cathepsin D (Homo sapiens, UniProt P07339). The experiment can be described thus: Inhibitory concentration against the human Cathepsin D. The method in brief: as §1
Sequence of Cathepsin D (P07339 65-162 limits assumed): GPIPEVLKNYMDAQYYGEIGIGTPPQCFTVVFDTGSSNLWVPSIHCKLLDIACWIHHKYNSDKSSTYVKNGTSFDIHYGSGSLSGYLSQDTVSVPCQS
Sequence of Cathepsin D (P07339 169-412 limits assumed): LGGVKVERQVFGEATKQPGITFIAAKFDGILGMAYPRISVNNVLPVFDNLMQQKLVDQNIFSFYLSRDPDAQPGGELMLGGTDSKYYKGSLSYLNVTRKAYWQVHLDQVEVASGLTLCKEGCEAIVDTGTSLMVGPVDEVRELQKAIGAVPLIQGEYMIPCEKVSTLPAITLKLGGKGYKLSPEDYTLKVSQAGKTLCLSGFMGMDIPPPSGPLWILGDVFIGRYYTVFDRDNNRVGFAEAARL
For the next experiment, the system named is Plasmodium falciparum. The experiment can be described thus: Percentage inhibition of parasite growth in human erythrocytes at 5 uM. Type of experiment: functional. The method, boiled down:
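Synchronous P. falciparum 3D7 early trophozoites at ~1% haematocrit and 1% parasitaemia, with [3H]hypoxanthine at 10 µCi/mL. Compound (1-5 µM final) or DMSO (max 1% v/v) was added. Cultures ran 30 h at 37 °C in gassed boxes to mature schizonts, then were harvested onto filters for β-counting. Uptake was expressed relative to DMSO controls; four independent experiments.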

Sequence of Plasmepsin I (P39898 whole entry): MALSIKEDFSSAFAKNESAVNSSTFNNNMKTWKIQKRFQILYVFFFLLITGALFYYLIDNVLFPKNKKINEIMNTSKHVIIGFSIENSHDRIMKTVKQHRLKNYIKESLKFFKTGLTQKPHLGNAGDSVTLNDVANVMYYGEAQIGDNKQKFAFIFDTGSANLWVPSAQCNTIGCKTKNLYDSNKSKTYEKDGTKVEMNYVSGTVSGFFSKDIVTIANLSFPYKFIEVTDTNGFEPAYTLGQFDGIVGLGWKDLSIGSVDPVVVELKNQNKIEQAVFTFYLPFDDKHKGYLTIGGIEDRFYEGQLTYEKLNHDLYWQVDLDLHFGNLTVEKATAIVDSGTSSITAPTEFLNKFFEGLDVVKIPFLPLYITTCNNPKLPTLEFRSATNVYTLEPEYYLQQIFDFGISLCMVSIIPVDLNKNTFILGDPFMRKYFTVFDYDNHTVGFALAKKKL
Sequence of Plasmepsin II (P46925 whole entry): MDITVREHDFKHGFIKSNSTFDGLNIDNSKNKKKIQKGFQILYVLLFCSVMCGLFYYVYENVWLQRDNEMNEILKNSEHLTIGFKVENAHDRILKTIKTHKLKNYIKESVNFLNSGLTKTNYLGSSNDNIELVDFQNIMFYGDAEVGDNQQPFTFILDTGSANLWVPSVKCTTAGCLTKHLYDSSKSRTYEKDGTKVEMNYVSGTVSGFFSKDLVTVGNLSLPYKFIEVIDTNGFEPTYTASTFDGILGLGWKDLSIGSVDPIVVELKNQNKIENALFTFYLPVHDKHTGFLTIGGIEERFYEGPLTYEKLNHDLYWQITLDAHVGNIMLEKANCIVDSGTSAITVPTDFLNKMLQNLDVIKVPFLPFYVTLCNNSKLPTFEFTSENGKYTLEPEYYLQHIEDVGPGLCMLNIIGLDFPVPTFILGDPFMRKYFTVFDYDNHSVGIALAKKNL

Take `CC(C)C[C@H](NC(=O)[C@H](C)NC(=O)C[C@H](O)[C@H](COCc1cccc(-c2ccccc2)c1)NC(=O)[C@@H](NC(=O)c1ccccn1)C(C)C)C(N)=O`: the Ki was determined as 0.7 nM at Plasmepsin I, 4.4 nM on Plasmepsin II and 3.9 nM on Cathepsin D.

Turning to `CC(C)C[C@H](NC(=O)[C@H](C)NC(=O)C[C@H](O)[C@H](COCc1ccc(-c2ccccc2)cc1)NC(=O)c1c(F)cc(F)cc1F)C(N)=O`, the inhibition constant (Ki) at Plasmepsin I was 5.9 nM; at Plasmepsin II it was 48 nM; on Cathepsin D, 1730 nM.

The compound `CC(C)C[C@H](NC(=O)[C@H](C)NC(=O)C[C@H](O)[C@H](COCc1ccc(-c2ccccc2)cc1)NC(=O)[C@@H](NC(=O)c1ccccn1)C(C)C)C(N)=O` registered an inhibition at 5 µM with Plasmodium falciparum of 70%. For the same compound, the Ki on Plasmepsin I amounted to 0.3 nM; at Plasmepsin II, 0.9 nM; at Cathepsin D it was 2.5 nM.

In the case of `CCCCNC(=O)C[C@H](O)[C@H](COCc1ccc(-c2ccccc2)cc1)NC(=O)[C@@H](NC(=O)c1ccccn1)C(C)C`, the Ki at Plasmepsin I was determined as 1.9 nM; at Plasmepsin II, 16 nM; on Cathepsin D, 481 nM.

On to `O=C(C[C@H](O)[C@H](COCc1ccc(-c2ccsc2)cc1)NC(=O)c1c(F)cc(F)cc1F)NC1CCCCC1`, for which the Ki at Plasmepsin I came to 278 nM; at Plasmepsin II, 260 nM; on Cathepsin D, 4940 nM.

In the experiment with Plasmodium falciparum, `CC(C)C[C@H](NC(=O)[C@H](C)NC(=O)C[C@H](O)[C@H](COCc1ccc(-c2ccsc2)cc1)NC(=O)[C@@H](NC(=O)c1ccccn1)C(C)C)C(N)=O` yielded an inhibition at 5 µM of 46%. In addition, the Ki was 0.3 nM at Plasmepsin I, 1.1 nM on Plasmepsin II and 3.2 nM on Cathepsin D.

In the case of `CCCCNC(=O)C[C@H](O)[C@H](COCc1ccc(-c2ccsc2)cc1)NC(=O)[C@@H](NC(=O)c1ccccn1)C(C)C`, testing at 5 µM in the experiment on Plasmodium falciparum gave an inhibition of 9%. In addition, the Ki came to 1 nM at Plasmepsin I, 13 nM on Plasmepsin II and 241 nM at Cathepsin D.

Compound `O=C(C[C@H](O)[C@H](COCc1ccc(Br)cc1)NC(=O)c1c(F)cc(F)cc1F)NC1CCCCC1` gave an inhibition at 5 µM with Plasmodium falciparum of 0%.

With `CC(C)C[C@H](NC(=O)[C@H](C)NC(=O)C[C@H](O)[C@H](COCc1cccc(-c2ccsc2)c1)NC(=O)[C@@H](NC(=O)c1ccccn1)C(C)C)C(N)=O`, in the experiment with Plasmodium falciparum, the inhibition at 5 µM came out at 65%. For the same compound, the Ki was 0.4 nM at Plasmepsin I, 1.9 nM on Plasmepsin II and 1.6 nM at Cathepsin D.

`COc1cccc(CCNC(=O)C[C@H](O)[C@H](COCc2ccc(-c3ccccc3)cc2)NC(=O)c2c(F)cc(F)cc2F)c1`: the Ki at Plasmepsin I was 116 nM; on Plasmepsin II it was 308 nM; at Cathepsin D, greater than 5900 nM.

Turning to `CCCCNC(=O)C[C@H](O)[C@H](COCc1ccc(-c2ccc3c(c2)OCO3)cc1)NC(=O)[C@@H](NC(=O)c1ccccn1)C(C)C`, the Ki came to 2.7 nM at Plasmepsin I, 45 nM at Plasmepsin II and 685 nM at Cathepsin D.

Consider `COc1cccc(CCNC(=O)C[C@H](O)[C@H](COCc2ccc(Br)cc2)NC(=O)c2c(F)cc(F)cc2F)c1`, for which 5 µM produced 29% inhibition with Plasmodium falciparum.

Turning to `COc1cccc(CCNC(=O)C[C@H](O)[C@H](COCc2ccc(-c3ccsc3)cc2)NC(=O)c2c(F)cc(F)cc2F)c1`, the Ki at Plasmepsin I amounted to 221 nM; on Plasmepsin II, 693 nM; on Cathepsin D, 1880 nM.

In the case of `CC(C)C[C@H](NC(=O)[C@H](C)NC(=O)C[C@H](O)[C@H](COCc1ccc(-c2ccsc2)cc1)NC(=O)c1c(F)cc(F)cc1F)C(N)=O`, the results for the Ki on Plasmepsin I, at Plasmepsin II and on Cathepsin D were 2.1 nM, 55 nM and 1440 nM, respectively.

Regarding `CC(C)C[C@H](NC(=O)[C@H](C)NC(=O)C[C@H](O)[C@H](COCc1ccc(Br)cc1)NC(=O)c1c(F)cc(F)cc1F)C(N)=O`, 5 µM produced 10% inhibition with Plasmodium falciparum.

In the case of `CC(C)C[C@H](NC(=O)[C@H](C)NC(=O)C[C@H](O)[C@H](COCc1ccc(-c2ccc3c(c2)OCO3)cc1)NC(=O)[C@@H](NC(=O)c1ccccn1)C(C)C)C(N)=O`, in the experiment on Plasmodium falciparum, at 5 µM the inhibition was 83%. Moreover, the inhibition constant (Ki) was determined as 0.4 nM at Plasmepsin I, 1.1 nM at Plasmepsin II and 0.7 nM on Cathepsin D.

Consider `CC(C)C[C@H](NC(=O)[C@H](C)NC(=O)C[C@H](O)[C@H](COCc1cccc(Br)c1)NC(=O)[C@@H](NC(=O)c1ccccn1)C(C)C)C(N)=O`, for which at 5 µM the inhibition in the experiment with Plasmodium falciparum was 55%. Also, the values for the Ki at Plasmepsin I, at Plasmepsin II and on Cathepsin D were 1 nM, 5.7 nM and 32 nM, respectively.

Take `CC(C)C[C@H](NC(=O)[C@H](C)NC(=O)C[C@H](O)[C@H](COCc1ccc(-c2ccc3c(c2)OCO3)cc1)NC(=O)c1c(F)cc(F)cc1F)C(N)=O`: the Ki on Plasmepsin I turned out to be 3.3 nM; at Plasmepsin II, 19 nM; at Cathepsin D, 2700 nM.

With `O=C(C[C@H](O)[C@H](COCc1ccc(-c2ccccc2)cc1)NC(=O)c1c(F)cc(F)cc1F)NC1CCCCC1`, the values for the Ki at Plasmepsin I, at Plasmepsin II and at Cathepsin D were 188 nM, 214 nM and greater than 3600 nM, respectively.

As for `CC(C)C[C@H](NC(=O)[C@H](C)NC(=O)C[C@H](O)[C@H](COCc1ccc(Br)cc1)NC(=O)[C@@H](NC(=O)c1ccccn1)C(C)C)C(N)=O`, the inhibition at 5 µM in the experiment with Plasmodium falciparum came out at 51%.

For orientation: Ki means the dissociation constant of the complex between target and ligand, obtained from inhibition or displacement. High values mean lower affinity, low ones higher affinity. Usually inhibition stands for the drop in the measured response relative to a control, in per cent. A lower inhibition goes with a weak effect.
